Laboratory results reported in ChEMBL document CHEMBL1132723, “Potent 1,3-disubstituted-9H-pyrido[3,4-b]indoles as new lead compounds in antifilarial chemotherapy” (1999).
Values joined by “and” are separate entries in the source; they are usually repeats but may differ in a detail not shown here. Equal values may be shown once.

Columns and labels:
[1] = system: Acanthocheilonema viteae; test: In vivo anti-filarial (microfilaricidal) activity at an ip dose of 50 mg/kg (for 5 days) against A. viteae in Mastomys coucha.; assay type: functional; conditions: route intraperitoneal
Outline: (§1)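 Acanthocheilonema viteae infection in Mastomys coucha; compounds given as fine suspensions in 1% Tween 80 for 5 consecutive days, 50 mg/kg ip and/or 200 mg/kg orally. Micro- and macrofilaricidal action and sterilisation of surviving female worms were scored. Two to three animals per dose level, with at least two replicate experiments.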

[2] = system: Acanthocheilonema viteae; test: In vivo anti-filarial (macrofilaricidal) activity at an ip dose of 50 mg/kg (for 5 days) against A. viteae in Mastomys coucha.; assay type: functional; conditions: route intraperitoneal
Outline: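 Infected *Mastomys coucha* were dosed for 5 consecutive days, either 50 mg/kg ip or 200 mg/kg orally. Compounds were given as fine suspensions in 1% Tween 80. Each dose level used two to three animals, with at least two replicates to confirm activity. Micro- and macrofilaricidal action was scored by the cited earlier method.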

[3] = system: Acanthocheilonema viteae; test: Antifilarial activity as percent of surviving A. viteae in Mastomys coucha sterlized after an intraperitoneal dose of 50 mg/kg (for 5 days).; assay type: functional; outline: as §1
[4] = system: Mus musculus; test: Antifilarial activity evaluated as percent of surviving Brugia malayi that were sterlized after an ip dose of 50 mg/kg (for 5 days); assay type: functional; conditions: route intraperitoneal
Outline: (§2)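 Male Mastomys, 6 weeks old, each inoculated with 50 infective Brugia malayi larvae recovered from infected Aedes aegypti. Screening followed the A. viteae protocol, with a 1% Tween 80 suspension for 5 days at 50 mg/kg ip or 250 mg/kg orally. Micro- and macrofilaricidal action and sterilisation of surviving females were scored. Two to three animals per dose.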

[5] = system: Rattus norvegicus; test: In vivo anti-filarial (mif-microfilaricidal) activity at an ip dose of 30 mg/kg (for 5 days) against Litomosoides carinii in cotton rats; assay type: functional; conditions: route intraperitoneal
Outline: (§3)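 They received 30 mg/kg ip for 5 consecutive days as a 1% Tween 80 suspension. Blood microfilariae were counted before treatment and then weekly until day 42. Animals were then killed and adult worm condition scored.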

[6] = system: Rattus norvegicus; test: Antifilarial activity evaluated as percent of surviving Litomosoides carinii in cotton rats that were sterlized after an ip dose of 30 mg/kg (for 5 days); assay type: functional; conditions: route intraperitoneal
Outline: (§4)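 Cotton rats (Sigmodon hispidus), 6 weeks old, infected with Litomosoides carinii through the mite vector Liponyssus bacoti. Animals with ≥250 microfilariae/5 mm blood were used. Dosed 30 mg/kg ip for 5 consecutive days as a 1% Tween 80 suspension. Blood microfilariae were checked before treatment and weekly until day 42, when animals were killed and adult male and female worms examined.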

[7] = system: Rattus norvegicus; test: (§5) In vivo anti-filarial (maf-macrofilaricidal) activity at an ip dose of 30 mg/kg (for 5 days) against Litomosoides carinii in cotton rats; assay type: functional; conditions: route intraperitoneal; outline: as §3
[8] = system: Mus musculus; test: In vivo anti-filarial (maf-macrofilaricidal) activity at an ip dose of 50 mg/kg (for 5 days) against Brugia malayi; assay type: functional; conditions: route intraperitoneal
Outline: (§6)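 Male *Mastomys* infected at 6 weeks old with *B. malayi* larvae were dosed for 5 days, 50 mg/kg ip or 250 mg/kg orally, as a 1% Tween 80 suspension. Screening followed the *A. viteae* scheme. Micro- and macrofilaricidal action and sterilization of surviving female worms were scored. Each dose used two to three animals, with at least duplicate confirmation.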

[9] = system: Acanthocheilonema viteae; test: In vivo anti-filarial (mif-macrofilaricidal) activity at an oral dose of 200 mg/kg (for 5 days) against A. viteae in Mastomys coucha
[10] = system: Acanthocheilonema viteae; test: In vivo anti-filarial (mif-microfilaricidal) activity at an ip dose of 200 mg/kg (for 5 days) against A. viteae in Mastomys coucha
[11] = system: Mus musculus; test: In vivo anti-filarial (mif-microfilaricidal) activity at an po dose of 250 mg/kg (for 5 days) against Brugia malayi; assay type: functional; outline: as §2
[12] = system: Mus musculus; test: In vivo anti-filarial (maf-macrofilaricidal) activity at an po dose of 250 mg/kg (for 5 days) against Brugia malayi; assay type: functional; outline: as §6
[13] = system: Mus musculus; test: In vivo anti-filarial (mif-microfilaricidal) activity at an ip dose of 50 mg/kg (for 5 days) against Brugia malayi; assay type: functional; conditions: route intraperitoneal; outline: as §6
[14] = system: Mus musculus; test: In vivo anti-filarial (mif-microfilaricidal) activity at an oral dose of 200 mg/kg (for 5 days) against A. viteae in Mastomys coucha; assay type: functional; outline: as §1
[15] = system: Acanthocheilonema viteae; test: In vivo anti-filarial (maf-macrofilaricidal) activity at an oral dose of 200 mg/kg (for 5 days) against A. viteae in Mastomys coucha
[16] = system: Rattus norvegicus; test: as §5; assay type: functional; conditions: route intraperitoneal; outline: as §4; remark: listed apart in the source
[17] = system: Mus musculus; test: In vivo anti-filarial (mif-microfilaricidal) activity at an ip dose of 100 mg/kg (for 5 days) against Brugia malayi; assay type: functional; conditions: route intraperitoneal
[18] = system: Rattus norvegicus; test: In vivo anti-filarial (mif-microfilaricidal) activity at an ip dose of 75 mg/kg (for 5 days) against Litomosoides carinii in cotton rats; assay type: functional; conditions: route intraperitoneal
[19] = system: Mus musculus; test: In vivo anti-filarial (maf-macrofilaricidal) activity at an ip dose of 100 mg/kg (for 5 days) against Brugia malayi; assay type: functional; conditions: route intraperitoneal

Structure (SMILES) | Activity [1] [%] | Activity [2] [%] | Activity [3] [%] | also measured
COC(=O)c1cc2c([nH]c3ccccc32)c(-c2cccc(Cl)c2)n1 | 0 | 81 | – | –
COC(=O)C1Cc2c([nH]c3ccccc23)C(c2cccc(Br)c2)N1 (stereo not given) | 90 | 0 | – | –
COC(=O)C1Cc2c([nH]c3ccccc23)C(c2ccsc2)N1 (stereo not given) | 0 | 57 | – | –
COC(=O)c1cc2c([nH]c3ccccc32)c(-c2cccs2)n1 | 62 | 45 | 0 | –
OCc1cc2c([nH]c3ccccc32)c(-c2ccc(Cl)cc2)n1 | 76 | 56 | 75 | Activity [4]: 85%; Activity [5]: 29%; Activity [6]: 0%; Activity [7]: 95%; Activity [8]: 62%; Activity [9]: 94%; Activity [10]: 0%; Activity [11]: 0%; Activity [12]: 56% and 69%; Activity [13]: 0%
NC(=O)c1cc2c([nH]c3ccccc32)c(-c2cccc(Br)c2)n1 | 0 | 69 | – | –
COC(=O)c1cc2c([nH]c3ccccc32)c(-c2ccccc2F)n1 | 0 | 44 | – | –
COC(=O)C1Cc2c([nH]c3ccccc23)C(c2ccccc2Cl)N1 (stereo not given) | 0 | 93 | – | Activity [14]: 0%; Activity [15]: 0%; Activity [5]: 0%; Activity [16]: 20%; Activity [6]: 88%
COC(=O)C1Cc2c([nH]c3ccccc23)C(c2cccc(Cl)c2)N1 (stereo not given) | 0 | 50 | – | –
CCN(CC)C(=O)N1CCN(C)CC1.O=C(O)CC(O)(CC(=O)O)C(=O)O [DIETHYLCARBAMAZINE CITRATE] | 90 | 0 | – | Activity [16]: 0%; Activity [17]: 90%; Activity [18]: 90%; Activity [19]: 0%
COC(=O)C1Cc2c([nH]c3ccccc23)C(c2ccc(Cl)cc2)N1 (stereo not given) | 94 | 39 | 100 | –
OCc1cc2c([nH]c3ccccc32)c(-c2ccc(F)cc2)n1 | 0 | 75 | – | –
NC(=O)c1cc2c([nH]c3ccccc32)c(-c2cccc(Cl)c2)n1 | 84 | 0 | 50 | –
NNC(=O)c1cc2c([nH]c3ccccc32)c(-c2ccsc2)n1 | 91 | 0 | – | –
COC(=O)c1cc2c([nH]c3ccccc32)c(-c2cccc(Br)c2)n1 | 0 | 84 | 100 | –
COC(=O)c1cc2c([nH]c3ccccc32)c(-c2ccsc2)n1 | 0 | 60 | – | –
NC(=O)c1cc2c([nH]c3ccccc32)c(-c2cccs2)n1 | 93 | 0 | – | –
Cc1ccc(-c2[nH]c(CO)cc3c4ccccc4nc2-3)cc1 | 0 | 0 | 40 | –
NC(=O)c1cc2c([nH]c3ccccc32)c(-c2ccccc2Cl)n1 | 44 | 86 | 100 | –
COC(=O)C1Cc2c([nH]c3ccccc23)C(c2ccc(F)cc2)N1 (stereo not given) | 0 | 25 | – | –
COC(=O)c1cc2c([nH]c3ccccc32)c(-c2ccc(F)cc2)n1 | 0 | 56 | 67 | –
COC(=O)c1cc2c([nH]c3ccccc32)c(-c2ccc(C)cc2)n1 | 0 | 100 | – | –
COC(=O)C1Cc2c([nH]c3ccccc23)C(c2ccc(C)cc2)N1 (stereo not given) | 0 | 90 | – | –
NC(=O)c1cc2c([nH]c3ccccc32)c(-c2ccc(Cl)cc2)n1 | 0 | 0 | 60 | –
NC(=O)c1cc2c([nH]c3ccccc32)c(-c2ccsc2)n1 | 0 | 89 | – | –
COC(=O)c1cc2c([nH]c3ccccc32)c(-c2ccccc2Cl)n1 | 0 | 94 | – | –
